In PMC10166105 (International Journal of Nanomedicine, 2023):

Legend:
[1] = pH 7.4
[2] = property table of leuprolide acetate; no matrix and reference not given; cited from earlier work
PC3 spheroids = experiment: Anti-tumor response in 3D spheroid culture model; assay type: cell-based, human; conditions: PC3 3D spheroids, 50 μM, 7 days, n = 3
In short: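 PC3 cells were suspended at 2000 cells/mL in 10% FBS-RPMI 1640 with 1% (v/v) Matrigel, plated in ultra-low-attachment wells, centrifuged at 1500 rpm for 10 min and grown at 37 °C, 5% CO2. After 4 days of spheroid formation, test compound was added once at final 50 μM in 2.5% FBS-RPMI. Spheroid area was imaged over 7 days and expressed as fold of day-0 area. n = 3.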

PC3 cells = experiment: Cell proliferation assay in 2D monolayer culture; assay type: cell-based, human
In short: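 PC3 cells were grown in RPMI 1640 with 10% FBS and antibiotics, seeded at 1×10^4 cells/well, attached for 24 h, then dosed in 2.5% FBS-RPMI 1640. Single doses of 50, 100 and 200 μM were read at 72 h; daily 50 μM dosing ran for 4 days. Readout was WST-1 for 1 h with absorbance at 450 nm, versus untreated cells, plus live/dead imaging. n = 3, one-way ANOVA.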

[3] = property table of leuprolide acetate; no reference given; cited from earlier work

## Leuprolide–stearic acid nanoparticle [LSN]
[1]
  Change of particle size, short-time stability in PBS: no significant difference

## CCNC(=O)[C@@H]1CCCN1C(=O)[C@H](CCCNC(=N)N)NC(=O)[C@H](CC(C)C)NC(=O)[C@@H](CC(C)C)NC(=O)[C@H](Cc1ccc(O)cc1)NC(=O)[C@H](CO)NC(=O)[C@H](Cc1c[nH]c2ccccc12)NC(=O)[C@H](Cc1c[nH]cn1)NC(=O)[C@@H]1CCC(=O)N1 [LEU, Leuprolide]
[2]
  Half-life: 3 h
PC3 spheroids
  Spheroid growth (spheroid area/volume), one-time treatment: expansion of spheroid volume
PC3 cells; PC3, treatment repeated daily at 50 µM for 4 days, WST-1, n = 3
  Anti-proliferative effect (% of control): 8.9%
[3]
  Physiological charge: +1

## Leuprolide–palmitic acid nanoparticle [LPN]
[1]
  Change of particle size, short-time stability in PBS: no significant difference

## CCCCCCCCCCCCCCCCCC(=O)O [SA, stearic acid]
PC3 cells; PC3, one-time treatment, 50, 100, 200 μM, 72 h incubation, WST-1
  Cell survival / cell growth after one-time treatment: significantly inhibited cell growth

## Leuprolide–lauric acid nanoparticle [LLN]
[1]
  Change of particle size, short-time stability in PBS: slight increase in the particle size
